The values that follow come from ChEMBL document CHEMBL1124007, “Synthesis and structure-activity relationships of a new series of antiarrhythmic agents: monobasic derivatives of disobutamide” (1988).

The species entered for assay [1] is Canis familiaris. The assay is described as follows: Mean effective dose required to suppress ventricular ectopic rate in dog greater than or equal to 25% for a minimum duration of 10 min. It counts as functional. The following applies: Canis lupus familiaris, Cardiac ventricle, read-out: MED.
The species entered for assay [2] is Canis familiaris. The assay is described as follows: Mean effective dose required to suppress ventricular ectopic rate in dog greater than or equal to 25% for a minimum duration of 10 min; Side effects. Format: functional, organism-based. The note with it: Canis lupus familiaris; Cardiac ventricle.
Assay [3] concerns the target T1, Muscarinic acetylcholine receptor (Rattus norvegicus) (UniProt P08482+P08483+P08485+P08911+P10980). The assay is described as follows: (§1) Ratio of Muscarinic acetylcholine receptor affinity (IC50) of test compound to that of disopyramide. It counts as protein assay.
Assay [4] deals with T1, Muscarinic acetylcholine receptor (Rattus norvegicus). The assay is described as follows: Ratio of Muscarinic acetylcholine receptor affinity (IC50) of test compound to that of disopyramide; 1/2. It counts as protein assay.
Assay [5] deals with Canis familiaris. The assay is described as follows: Myocardial depression determined by monitoring the maximum rate of rise of left ventricular pressure in dog at 3 mg/kg dose. It counts as functional, Canis lupus familiaris, Heart left ventricle. The method in brief:
(§2)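 Closed-chest anesthetized dogs given compound intravenously at the stated dose; myocardial depression taken as percent decrease in maximum rate of rise of left ventricular pressure (max dP/dt), mean ± standard error of the mean over the dogs tested. ≤25% depression at the mean effective antiarrhythmic dose was deemed acceptable.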

Assay [6] concerns the target T1, Muscarinic acetylcholine receptor (Rattus norvegicus). The assay can be described thus: Ratio of Muscarinic acetylcholine receptor affinity (IC50) of test compound to that of disopyramide; 1/16. Format: protein assay.
In assay [7] the test system is Canis familiaris. The assay is described as follows: Myocardial depression determined by monitoring the maximum rate of rise of left ventricular pressure in dog at 10 mg/kg dose. It counts as functional, Canis lupus familiaris, Heart left ventricle.
The target of assay [8] is T1, Muscarinic acetylcholine receptor (Rattus norvegicus). The assay is described as §1. It counts as protein assay. The method in brief:
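Muscarinic receptor binding by displacement of [³H]QNB, test compound at three to six concentrations in triplicate. IC50 from log probit analysis. Value expressed as IC50(test)/IC50(disopyramide).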
This is another data set of the same source.

Assay [9] is filed under the species Canis familiaris. The assay is described as follows: Mean effective dose required to suppress ventricular ectopic rate in dog greater than or equal to 25% for a minimum duration of 10 min; Lethal. The note with it: Canis lupus familiaris, Cardiac ventricle, read-out: MED. Format: functional.
In assay [10] the test system is Canis familiaris. The assay can be described thus: Myocardial depression determined by monitoring the maximum rate of rise of left ventricular pressure in dog at 9 mg/kg dose. It counts as functional, Canis lupus familiaris, Heart left ventricle. The method in brief: as §2
Assay [11] concerns the target T1, Muscarinic acetylcholine receptor (Rattus norvegicus). The assay can be described thus: Ratio of Muscarinic acetylcholine receptor affinity (IC50) of test compound to that of disopyramide; 1/24. It counts as protein assay.
For assay [12] the target is unchanged. The assay can be described thus: Ratio of Muscarinic acetylcholine receptor affinity (IC50) of test compound to that of disopyramide; 1/4. It counts as protein assay.
The target is the same in assay [13]. The assay is described as follows: Ratio of Muscarinic acetylcholine receptor affinity (IC50) of test compound to that of disopyramide; 1/6. Format: protein assay.

Take `CC(C)N(CCC1(c2ccccc2Cl)CC2CCCCN2C1=O)C(C)C` (centres undefined): in assay [1], the minimal effective dose is 3.5 mg/kg. The MED result in [2] is reported as “Side effects”. Also, the Ratio in assay [3] is 1; in assay [4], 0.5.

With `CC(C)N(CCC1(c2ccc(-c3ccccc3)cc2)CC2CCCCN2C1=O)C(C)C` (centres undefined), in [1], the minimal effective dose worked out at 3 mg/kg. Further, the Decrease in assay [5] worked out at 35%. For the same compound, in assay [6], the Ratio worked out at 0.0625.

For `CC(C)N(CCC(C(N)=O)(c1ccccc1)c1ccccn1)C(C)C` (centres undefined) [DISOPYRAMIDE], the minimal effective dose in assay [1] amounted to 10 mg/kg. This compound also had a Decrease in assay [7] of 56%. For the same compound, the Ratio in assay [8] is 1.

`CC(C)N(CCC(CCN1CCCCC1)(C(N)=O)c1ccccc1Cl)C(=O)c1ccccc1` (centres undefined): the minimal effective dose in [1] turned out to be 2 mg/kg; in assay [9] it was 5 mg/kg.

Take `CC(=O)N(CCC(CCN1CCCCC1)(C(N)=O)c1ccccc1Cl)C(C)C` (centres undefined) [BIDISOMIDE]: in assay [1], the minimal effective dose came to 9 mg/kg. In [10], this compound yielded a Decrease of 20%. Also, the Ratio in assay [11] worked out at 0.0417.

In the case of `CC(C)N(CCC(CCC1CCCCN1)(C(N)=O)c1ccccc1Cl)C(C)C` (centres undefined), in assay [1], the minimal effective dose stood at 12.5 mg/kg. Besides, the Ratio in [12] was found to be 0.25.

With `CC(C)N(CCC1(c2ccccc2)CC2CCCCN2C1=O)C(C)C.Cl` (centres undefined), the minimal effective dose in assay [1] came to 10 mg/kg. Besides, the Ratio in assay [13] turned out to be 0.167.
